# High-throughput results deposited in PubChem BioAssay by The Scripps Research Institute Molecular Screening Center.
# The list is not random: actives were taken first. Their share in the collection is about 4.5%.
# TAAR1 ag: human TAAR1 agonists, primary screen, Fluo-8 calcium fluorescence, CHO RD-HGA16 cells; Trace amine-associated receptor 1 (Homo sapiens), Q96RJ0; vehicle wells 0%, saturating PEA agonist 100%; activation, % at 3 µM; 0.99% of 360,000 active; AID 624467, 2012;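 active means activation above the mean activation of all test compounds in the run plus 3 SD, cut at about 38% in these data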
#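 Signal – calcium-sensitive Fluo-8 signal, excitation 470-495, emission 515-575 nm · System – RD-HGA16 (CHO) cells co-expressing Gα16 and hTAAR1 · Incubation – 17-24 h seeding, 75 min 37 °C dye, 30 min RT · Compound dosing – 3 µM single concentration · Repeats – no replicates (n 1)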
# GPR7 antag: GPR7 receptor antagonists, primary screen, cell-based, fluorescence, single concentration. Neuropeptides B/W receptor type 1 (Homo sapiens), P48145. GPR7-expressing cells, fluorescence antagonist assay. inhibition, % at 4.4 µM. 1.1% of 290,000 active. AID 1861, 2009; in the data active means inhibition above about 16%, passing the limit was not always enough;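 further: cells stimulated with the agonist NPW; 0% = agonist with vehicle and 100% = vehicle without agonist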
# Target sequence (P48145 whole entry, looked up): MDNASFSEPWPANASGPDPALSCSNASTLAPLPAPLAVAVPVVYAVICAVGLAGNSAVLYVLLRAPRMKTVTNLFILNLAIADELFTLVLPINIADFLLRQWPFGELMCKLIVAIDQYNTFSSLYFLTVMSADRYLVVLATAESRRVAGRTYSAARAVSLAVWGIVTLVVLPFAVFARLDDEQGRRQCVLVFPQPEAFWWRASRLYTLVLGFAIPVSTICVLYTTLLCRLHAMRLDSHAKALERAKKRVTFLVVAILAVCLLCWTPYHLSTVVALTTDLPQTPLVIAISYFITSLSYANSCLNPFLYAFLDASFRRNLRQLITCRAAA
# TAAR1 antagonist: human TAAR1 antagonists, primary screen, Fluo-8 calcium fluorescence, CHO RD-HGA16 cells; Trace amine-associated receptor 1 (Homo sapiens), Q96RJ0; antagonist; inhibition, % at 3 µM; 1.5% of 360,000 active;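 active means inhibition above a per-plate cutoff, the mean inhibition of test compounds on that plate plus 3 SD, cut at about 49% in these data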;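 further: 0% = DMSO plus EC80 beta-PEA response and 100% = DMSO alone without agonist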
#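 Test system – hTAAR1-expressing CHO RD-HGA16 cells, Gα16-coupled · Also added – β-PEA at EC80 concentration, post-compound challenge · Compound – 3 µM, single point · Incubation – dye loading 75 min at 37 °C, then 30 min room temperature · Measured by – Fluo-8 intracellular calcium dye fluorescence, real-time kinetic reads · Benchmarks – vehicle and agonist controls · Replicates – singlicate, one well per test compound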
# CHO parental Ca: ATP-evoked calcium signal inhibitors, parental CHO, primary screen, counter-screen for OX1R antagonist project, cell-based, fluorescence, Fluo-8 calcium dye; inhibition, % at 5.6 µM; parental CHO-K1, ATP-induced calcium, Fluo-8 fluorescence; 0.63% of 330,000 active;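 active means inhibition above that plate's mean sample inhibition plus 3 SD, cut at about 26% in these data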;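 further: 0% = ATP-challenged DMSO wells and 100% = DMSO wells without ATP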
#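 Assay system: untransfected parental CHO cell line. Also added: ATP agonist challenge. Dosing: one dose, 5.6 µM nominal. Measured by: Fluo-8 fluorescence. Read-out: % inhibition. Benchmarks: ATP wells versus no-ATP DMSO wells. Repeats: no replicates.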
# OX1R antag-1: antagonists of human orexin 1 receptor (OX1R); inhibition, % at 6.6 µM; OX1R-expressing cells, FRET antagonist read-out; Orexin/Hypocretin receptor type 1 (Homo sapiens), O43613; 1.8% of 330,000 active; in the data active means inhibition mostly above about 38%, no sharp cut-off; inactive means mostly below about 40%;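 further: 0% = agonist challenge alone and 100% = reference antagonist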
# OX1R antag-2: OX1R (HCRTR1) antagonists, primary screen, fluorescence, CHO/OX1R cells, Fluo-8 calcium, orexin A. Orexin/Hypocretin receptor type 1 (Homo sapiens), O43613. inhibition, % at 5 µM. Fluo-8 calcium fluorescence. 0.43% of 330,000 active. AID 434989, 2010;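 active means inhibition above its plate's threshold, mean inhibition of all tested compounds on the plate plus 3 SD, cut at about 37% in these data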;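 further: 0% = orexin A challenge wells and 100% = SB-334867-A antagonist wells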
# Starred values were filed as active, the others as inactive; x = no result given.
SMILES,TAAR1 ag,GPR7 antag,TAAR1 antagonist,CHO parental Ca,OX1R antag-1,OX1R antag-2
COc1ccc(N2C(=O)C(C)C(Cc3ccc(C)cc3)C2=O)cc1 (stereo not drawn),2.5,-2.5,4.1,-13.1,13.2,-24.6
O=[N+]([O-])c1cc2c(ccc3occc32)o1,-1.8,x,2.2,x,x,x
CCN(CC)S(=O)(=O)c1cccc(NC(=O)CCSc2ccc(Cl)cc2)c1,3.9,3.4,24.1,48.0*,6.3,10.5
CC1CCCC(NC(=O)C2CCCN2S(=O)(=O)c2cccc3nsnc23)C1C (stereo not drawn),0.3,1.8,-4.7,-15.2,70.6*,-27.7
CCCCNC(=O)COC(=O)CNC(=O)c1cc(Cl)cc([N+](=O)[O-])c1,0.5,0.0,-6.2,-8.8,76.8*,-8.6
CCCCNC(=O)C1CCCN1S(=O)(=O)c1cccc2nsnc12 (stereo not drawn),6.1,1.8,-2.6,-7.2,29.1,-4.5
COc1ccc(-c2csc(NC(=O)c3c(C)noc3C)n2)cc1OC,10.0,x,33.0,x,x,x
CCCCC(=O)Nc1ccc(C(=O)c2ccccc2)cc1,2.6,20.0*,-0.3,-12.0,28.3,-10.3
CCOc1cc(CNC(=O)CCCn2c(=O)c3cccn3c3cccnc32)cc(OCC)c1OCC,2.4,-21.2,5.5,-18.5,67.9*,3.9
Brc1c(-c2ccccc2)nc2n1Cc1ccccc1-2,0.6,-10.5,-16.1,-24.9,64.1*,-29.0
Cc1onc(-c2ccccc2)c1C(=O)N1CCN(c2ccccc2F)CC1,2.5,11.1,4.3,-17.2,19.3,-29.4
CCCNC(=O)c1ccccc1NC(=O)COc1cccc2c1OC(C)(C)C2,7.6,x,50.4*,-31.1,27.7,-18.5
COc1ccc(NC(=O)N(C)C[C@@H]2OCCCC[C@@H](C)Oc3ccc(NS(C)(=O)=O)cc3C(=O)N([C@H](C)CO)C[C@@H]2C)cc1,0.5,x,-15.8,x,x,x
O=[N+]([O-])c1ccc(N2CCc3ccccc3C2)cc1,7.1,-9.8,4.0,-4.4,52.0*,5.0
CN(c1cccc(NC(=O)CN(c2ccc(Cl)c(Cl)c2)S(=O)(=O)c2ccccc2)c1)S(C)(=O)=O,9.2,-0.1,57.3*,-2.2,30.8,10.1
CCN=C1SC(C(=O)Nc2cccc(C)c2)CC(=O)N1CC (stereo not drawn),17.7,-3.2,62.6*,-7.3,43.8,-3.5
O=[N+]([O-])c1cc(-c2csc(NCCc3nc4cc(C(F)(F)F)ccc4n3CCCO)n2)ccc1Cl,0.5,x,4.1,-5.6,23.3,-19.0
Cc1cc(C)c(CN2CCN(C(=O)Cn3cnc(C(=O)Nc4ccc(C)c(C)c4)n3)CC2)c(C)c1,26.9,x,56.3*,55.4*,-0.9,59.3*
CC1=CCC(/C=N\Nc2nnc3c(n2)[nH]c2ccccc23)CC1 (stereo not drawn),x,0.9,x,-6.3,55.4*,-11.9
Cn1nc(CC(=O)NCc2ccc(C(F)(F)F)cc2)c2ccccc2c1=O,16.7,3.6,52.4*,30.1,57.6,35.7
CCCCCCCCCCn1ccc(=N)cc1,18.3,22.8*,-2.5,34.0*,22.6,48.0*
CC(C)(C)OC(=O)N1CCCC(C(=O)Nc2cccc(C(=O)NCCCc3ccccc3)c2)C1 (stereo not drawn),9.7,x,48.8*,x,x,x
CC(=O)c1cccc(NC(=O)CSc2nnc(C(C)N(C)C)n2Cc2ccccc2)c1 (stereo not drawn),-2.4,4.2,-3.4,-19.6,16.2,-30.1
Cc1c(NC(=O)CN2C(=O)NC(C)(c3ccccc3)C2=O)c(=O)n(-c2ccccc2)n1C (stereo not drawn),6.4,-7.3,-1.4,4.3,1.2,-6.6
O=C1c2ccccc2C(=O)N1CCc1nc2ccccc2c(=O)n1-c1ccccn1,21.8,-15.6,23.0,-6.6,62.1*,-11.6
COc1cc(C(O)c2nc(-c3ccc(F)cc3OC)cs2)ccc1F (stereo not drawn),1.4,x,-2.7,x,x,x
